Results published in ChEMBL document CHEMBL1268816, “Discovery of a series of potent, orally active α,α-disubstituted piperidine NK(1) antagonists” (Bioorg Med Chem Lett, 2010).
pKi: −log10 of the molar value.

Tests used:
Substance-P receptor = Substance-P receptor (Homo sapiens, UniProt P25103); assay: Displacement of [3H]SAr-Met from human recombinant NK1 receptor expressed in CHO cells; type: cell-based
Outline: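 Membranes from CHO cells expressing recombinant human NK1 receptor; radioligand [3H]-Sar-Met substance P used near its experimentally derived Kd. Ki derived by Cheng–Prusoff equation. Binding values are the average of two or three independent determinations.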

Meriones unguiculatus [1] = assay: Inhibition of GR-73632-induced foot tapping in Mongolian gerbil assessed as duration of repetitive hind foot tapping pretreated at 0.3 mg/kg, icv before GR-73632 challenge measured after 4 hrs; type: functional; details: oral, in the assay text read “po” for “icv”
Outline: (§1)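 Female Mongolian gerbils given NK1 agonist GR73632 (3 pmol) by icv injection. Test antagonists given orally in 0.4% methylcellulose in distilled water at the indicated dose, at various pretreatment times before agonist. After recovery from anesthesia, animals observed 5 min in clear boxes and hind-foot tapping duration timed. Result expressed as % decrease versus vehicle-treated controls.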

[2] = Half life in rat at 10 mg/kg, po; type: ADME, organism-based; design: dose 10 mg/kg, route oral; details: in vivo
Outline: (§2)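 Rat pharmacokinetics after oral dosing at 10 mpk (unless otherwise specified), vehicle 20% HPBCD.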

[3] = Oral bioavailability in rat at 10 mg/kg; type: ADME, organism-based; details: in vivo; outline: as §2
Meriones unguiculatus [4] = assay: Inhibition of GR-73632-induced foot tapping in Mongolian gerbil assessed as duration of repetitive hind foot tapping pretreated at 1 mg/kg, icv before GR-73632 challenge measured after 4 hrs; type: functional; details: oral, in the assay text read “po before” for “icv before”; outline: as §1
Meriones unguiculatus [5] = assay: Inhibition of GR-73632-induced foot tapping in Mongolian gerbil assessed as duration of repetitive hind foot tapping pretreated at 0.1 mg/kg, icv before GR-73632 challenge measured after 4 hrs; type: functional; details: oral, in the assay text read “po” for “icv”; outline: as §1
[6] = AUC (0 to 6 hrs) in rat at 10 mg/kg, po; type: ADME, organism-based; design: time < 6 hr, dose 10 mg/kg, route oral; details: plasma; outline: as §2
[7] = AUC (0 to 6 hrs) in rat at 5 mg/kg, po after 24 hrs; type: ADME, organism-based; design: time < 6 hr, dose 5 mg/kg, route oral; details: plasma
[8] = AUC (0 to 6 hrs) in rat at 10 mg/kg, po after 6 hrs; type: ADME, organism-based; design: time < 6 hr, dose 10 mg/kg, route oral; details: plasma; outline: as §2

Chain of Substance-P receptor (P25103 whole entry): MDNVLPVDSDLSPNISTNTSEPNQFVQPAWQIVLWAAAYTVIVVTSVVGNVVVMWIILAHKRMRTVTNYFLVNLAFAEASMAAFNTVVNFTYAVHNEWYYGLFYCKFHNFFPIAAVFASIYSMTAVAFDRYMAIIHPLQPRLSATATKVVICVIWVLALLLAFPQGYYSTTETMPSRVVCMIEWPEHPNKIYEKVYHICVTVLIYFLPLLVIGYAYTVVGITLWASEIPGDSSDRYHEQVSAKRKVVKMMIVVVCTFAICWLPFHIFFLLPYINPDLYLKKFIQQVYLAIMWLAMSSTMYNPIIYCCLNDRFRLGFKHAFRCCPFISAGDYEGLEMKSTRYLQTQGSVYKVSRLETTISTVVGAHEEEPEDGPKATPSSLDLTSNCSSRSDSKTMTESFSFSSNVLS

SMILES	pKi (Substance-P receptor)	inhibition in vivo at 0.3 mg/kg (Meriones unguiculatus [1]) [%]	half-life [2] [h]	bioavailability [3] [%]	inhibition in vivo at 1 mg/kg (Meriones unguiculatus [4]) [%]	inhibition in vivo at 0.1 mg/kg (Meriones unguiculatus [5]) [%]	AUC(0-t) at 6 h [6] [ng·h/mL]	AUC(0-t) at 6 h [7] [ng·h/mL]	AUC(0-t) at 6 h [8] [ng·h/mL]
CC(=O)N[C@H]1CC[C@@](CO[C@H](C)c2cc(C(F)(F)F)cc(C(F)(F)F)c2)(c2ccccc2)NC1	9.82	99	3.2	63	100	83	10000	–	–
CC(=O)N[C@@H]1CC[C@@](CO[C@H](C)c2cc(C(F)(F)F)cc(C(F)(F)F)c2)(c2ccccc2)NC1	9.46	36	–	–	76	–	795	–	–
CCC(=O)N[C@H]1CC[C@@](CO[C@H](C)c2cc(C(F)(F)F)cc(C(F)(F)F)c2)(c2ccccc2)NC1	9.54	93	–	–	100	50	1950	–	–
C[C@@H](OC[C@@]1(c2ccccc2)CC[C@H](NC(=O)C2CC2)CN1)c1cc(C(F)(F)F)cc(C(F)(F)F)c1	9.64	79	–	–	100	–	5260	–	–
C[C@@H](OC[C@@]1(c2ccccc2)CC[C@H](N2CCCC2=O)CN1)c1cc(C(F)(F)F)cc(C(F)(F)F)c1	9.59	–	–	–	61	–	13800	–	–
C[C@@H](OC[C@@]1(c2ccccc2)CC[C@H](NC(N)=O)CN1)c1cc(C(F)(F)F)cc(C(F)(F)F)c1	9.16	6	–	–	96	–	6040	–	–
C[C@@H](OC[C@@]1(c2ccccc2)CC[C@H](N2CCNC2=O)CN1)c1cc(C(F)(F)F)cc(C(F)(F)F)c1	9.23	71	–	–	86	–	–	–	–
C[C@@H](OC[C@@]1(c2ccccc2)CC[C@H](NS(C)(=O)=O)CN1)c1cc(C(F)(F)F)cc(C(F)(F)F)c1	8.99	25	–	–	90	–	5940	–	–
C[C@@H](OC[C@@]1(c2ccccc2)CC[C@H](Nc2ncccn2)CN1)c1cc(C(F)(F)F)cc(C(F)(F)F)c1	9.48	–	–	–	5	–	–	–	–
C[C@@H](OC[C@@]1(c2ccccc2)CC[C@H](NC2=NCCO2)CN1)c1cc(C(F)(F)F)cc(C(F)(F)F)c1	9.55	–	–	–	37	–	–	–	–
C[C@@H](OC[C@@]1(c2ccccc2)CC[C@H](C(N)=O)CN1)c1cc(C(F)(F)F)cc(C(F)(F)F)c1	9.66	82	3.4	68	92	–	–	2600	–
C[C@@H](OC[C@@]1(c2ccccc2)CC[C@@H](C(N)=O)CN1)c1cc(C(F)(F)F)cc(C(F)(F)F)c1	9.72	75	–	–	90	–	–	–	1690
CNC(=O)[C@H]1CC[C@@](CO[C@H](C)c2cc(C(F)(F)F)cc(C(F)(F)F)c2)(c2ccccc2)NC1	9.59	29	–	–	91	–	–	–	–
CNC(=O)[C@@H]1CC[C@@](CO[C@H](C)c2cc(C(F)(F)F)cc(C(F)(F)F)c2)(c2ccccc2)NC1	9.25	–	–	–	80	–	–	–	166
CCNC(=O)[C@H]1CC[C@@](CO[C@H](C)c2cc(C(F)(F)F)cc(C(F)(F)F)c2)(c2ccccc2)NC1	9.43	28	–	–	92	–	–	–	3680
CCNC(=O)[C@@H]1CC[C@@](CO[C@H](C)c2cc(C(F)(F)F)cc(C(F)(F)F)c2)(c2ccccc2)NC1	8.95	–	–	–	78	–	–	–	–
C[C@@H](OC[C@@]1(c2ccccc2)CC[C@H](C(=O)NC2CC2)CN1)c1cc(C(F)(F)F)cc(C(F)(F)F)c1	9.47	–	–	–	45	–	–	–	1940
C[C@@H](OC[C@@]1(c2ccccc2)CC[C@@H](C(=O)NC2CC2)CN1)c1cc(C(F)(F)F)cc(C(F)(F)F)c1	9.40	–	–	–	69	–	–	–	–
C[C@@H](OC[C@@]1(c2ccccc2)CCCCN1)c1cc(C(F)(F)F)cc(C(F)(F)F)c1	9.52	–	–	–	–	–	–	–	–
FC(F)(F)c1cc(COCC2(c3ccccc3)CCCCN2)cc(C(F)(F)F)c1 (configuration not stated)	9.00	–	–	–	–	–	–	–	–
